From ChEMBL document CHEMBL2390856, “Carbon-11 N-methyl alkylation of L-368,899 and in vivo PET imaging investigations for neural oxytocin receptors” (Bioorg Med Chem Lett, 2013) come the findings set out here.

The target in series [1] is Vasopressin V1a receptor (Rattus norvegicus, UniProt P30560). Kind of series: Inhibition of rat liver V1a receptor.
Series [2] in a line: Oral bioavailability in rat. In kind it is ADME, organism-based. As to conditions: in vivo; call rule not given here.
Series [3] can be described thus: Oral bioavailability in dog. In kind it is ADME, organism-based, Canis lupus familiaris. As to conditions: in vivo.
The target in series [4] is Vasopressin V2 receptor (Rattus norvegicus, UniProt Q00788). Kind of series: Inhibition of rat kidney V2 receptor.
Series [5] concerns the target T1, Oxytocin receptor (Rattus norvegicus, UniProt P70536).
T1 sequence (P70536 whole entry): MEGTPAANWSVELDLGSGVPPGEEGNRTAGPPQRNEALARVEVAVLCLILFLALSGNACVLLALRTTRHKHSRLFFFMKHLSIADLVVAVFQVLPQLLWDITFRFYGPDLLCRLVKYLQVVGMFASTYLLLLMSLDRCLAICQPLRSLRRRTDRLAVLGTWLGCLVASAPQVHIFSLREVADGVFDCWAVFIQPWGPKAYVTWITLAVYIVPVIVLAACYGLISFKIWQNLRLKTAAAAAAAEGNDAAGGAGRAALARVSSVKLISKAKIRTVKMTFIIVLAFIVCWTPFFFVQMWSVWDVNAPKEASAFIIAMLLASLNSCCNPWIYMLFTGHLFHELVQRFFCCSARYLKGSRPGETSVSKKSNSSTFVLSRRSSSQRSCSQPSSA
The series is described as follows: Inhibition of rat uterus OT receptor.

The target in series [6] is Vasopressin V1a receptor (Homo sapiens, UniProt P37288). The series is described as follows: Binding affinity to human liver V1A receptor.
Series [7] addresses T2, Oxytocin receptor (Homo sapiens, UniProt P30559).
T2 sequence (P30559 whole entry): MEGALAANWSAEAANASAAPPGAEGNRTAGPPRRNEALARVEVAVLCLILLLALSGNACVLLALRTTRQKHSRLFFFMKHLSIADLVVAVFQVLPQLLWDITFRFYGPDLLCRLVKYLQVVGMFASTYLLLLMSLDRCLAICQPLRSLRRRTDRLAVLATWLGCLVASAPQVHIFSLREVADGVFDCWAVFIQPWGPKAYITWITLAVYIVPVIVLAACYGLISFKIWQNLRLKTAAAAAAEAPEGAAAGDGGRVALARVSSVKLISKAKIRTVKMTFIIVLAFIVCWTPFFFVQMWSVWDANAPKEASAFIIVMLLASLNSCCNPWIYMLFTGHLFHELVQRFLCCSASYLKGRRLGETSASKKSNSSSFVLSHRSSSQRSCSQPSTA
Kind of series: Binding affinity to human OT receptor. The method, boiled down: (§1)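 Ki values in nM from human receptor binding assays run by the NIMH Psychoactive Drug Screening Program.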

Series [8] addresses T3, Vasopressin V1b receptor (Homo sapiens, UniProt P47901).
T3 sequence (P47901 whole entry): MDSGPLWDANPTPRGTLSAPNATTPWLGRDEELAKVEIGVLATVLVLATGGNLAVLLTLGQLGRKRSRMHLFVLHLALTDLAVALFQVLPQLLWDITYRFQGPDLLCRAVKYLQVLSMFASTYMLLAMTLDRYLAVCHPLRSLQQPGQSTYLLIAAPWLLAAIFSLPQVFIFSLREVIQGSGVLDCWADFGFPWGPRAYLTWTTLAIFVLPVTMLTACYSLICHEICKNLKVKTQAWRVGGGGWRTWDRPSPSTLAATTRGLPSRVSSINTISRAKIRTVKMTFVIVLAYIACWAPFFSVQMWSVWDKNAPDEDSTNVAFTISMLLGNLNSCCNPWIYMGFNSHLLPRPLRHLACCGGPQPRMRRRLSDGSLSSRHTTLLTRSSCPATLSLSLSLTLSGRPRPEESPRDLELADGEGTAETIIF
The series is described as follows: Binding affinity to V1B receptor (unknown origin). An outline of the steps: as §1

The target in series [9] is Vasopressin V2 receptor (Homo sapiens, UniProt P30518). The series is described as follows: Binding affinity to human V2 receptor. The method, boiled down:
as §1

A short description of series [10]: Drug uptake in cynomolgus monkey muscle at 8.3 mCi, iv after 2 hrs by PET imaging analysis. The series is classed as ADME, organism-based, Macaca fascicularis, Muscle tissue. As to conditions: in vivo. The method, boiled down:
(§2)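 One male cynomolgus monkey (8.91 kg) given an 8.3 mCi iv bolus of radiotracer. PET scan for 2 h from injection, with images summed. Time-activity curves were derived for choroid plexus, muscle and whole brain.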

Series [11] can be described thus: Lipophilicity, log P of the compound at pH 7.4. In kind it is physicochemical. Conditions: buffer.
In series [12] the test system is Muscle tissue. Kind of series: Drug uptake in Sprague-Dawley rat muscle at 500 uCi by PET imaging analysis in presence of ornithine vasotocin. In kind it is ADME, tissue-based. As to conditions: in vivo. An outline of the steps:
(§3)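 Estradiol benzoate-primed Sprague-Dawley rats (10–12 μg sc in sesame oil, daily for 3 days). The peptide OT antagonist ornithine vasotocin (5 mg/kg) was injected 10 min before the radiotracer to block peripheral receptors. 500 μCi of tracer was injected 30 s into a 45 min emission scan.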

Series [13] concerns Brain. Kind of series: Drug uptake in Sprague-Dawley rat brain at 500 uCi by PET imaging analysis. In kind it is ADME, tissue-based. Conditions: in vivo.
Series [14] in a line: Drug uptake in Sprague-Dawley rat pituitary gland at 500 uCi by PET imaging analysis in presence of ornithine vasotocin. In kind it is ADME. Conditions: in vivo. An outline of the steps: as §3
Series [15] relates to Brain. Kind of series: Drug uptake in Sprague-Dawley rat brain at 500 uCi after 10 mins by PET imaging analysis. In kind it is ADME, tissue-based. Conditions: in vivo.
A short description of series [16]: Drug uptake in Sprague-Dawley rat amygdala at 500 uCi after 10 mins by PET imaging analysis. In kind it is ADME, tissue-based. As to conditions: in vivo.
The subject of series [17] is Hypothalamus. The series is described as follows: Drug uptake in Sprague-Dawley rat hypothalamus at 500 uCi after 10 mins by PET imaging analysis. The series is classed as ADME, tissue-based. Conditions: in vivo.
Series [18] in a line: Drug uptake in Sprague-Dawley rat dorsal caudate nucleus at 500 uCi after 10 mins by PET imaging analysis. In kind it is ADME, tissue-based. Conditions: in vivo.
Series [19] is described as follows: Drug uptake in cynomolgus monkey choroid plexus at 8.3 mCi, iv after 2 hrs by PET imaging analysis. In kind it is ADME, organism-based, Macaca fascicularis. As to conditions: in vivo. The method, boiled down: as §2
The nature of series [20]: Drug uptake in Sprague-Dawley rat pituitary gland at 500 uCi by PET imaging analysis. As to conditions: in vivo. The series is classed as ADME, tissue-based.
For series [21], the system named is Brain. Kind of series: Drug uptake in cynomolgus monkey brain at 8.3 mCi, iv after 2 hrs by PET imaging analysis. The series is classed as ADME, organism-based, Macaca fascicularis. As to conditions: in vivo. The method, boiled down:
as §2

Vasopressin V1a receptor (Rattus norvegicus, UniProt P30560), sequence (P30560 whole entry): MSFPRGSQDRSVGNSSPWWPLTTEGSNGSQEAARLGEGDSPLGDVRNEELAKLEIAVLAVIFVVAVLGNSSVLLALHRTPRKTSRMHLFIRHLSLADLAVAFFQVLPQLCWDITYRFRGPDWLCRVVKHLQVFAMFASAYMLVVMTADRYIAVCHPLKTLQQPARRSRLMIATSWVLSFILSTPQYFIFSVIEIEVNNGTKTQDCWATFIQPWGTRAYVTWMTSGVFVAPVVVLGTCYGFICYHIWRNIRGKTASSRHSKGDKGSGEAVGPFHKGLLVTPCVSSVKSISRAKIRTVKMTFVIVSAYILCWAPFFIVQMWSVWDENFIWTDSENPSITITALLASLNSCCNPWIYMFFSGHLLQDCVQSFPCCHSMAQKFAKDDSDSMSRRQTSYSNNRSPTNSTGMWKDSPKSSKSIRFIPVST
Vasopressin V2 receptor (Rattus norvegicus, UniProt Q00788), sequence (Q00788 whole entry): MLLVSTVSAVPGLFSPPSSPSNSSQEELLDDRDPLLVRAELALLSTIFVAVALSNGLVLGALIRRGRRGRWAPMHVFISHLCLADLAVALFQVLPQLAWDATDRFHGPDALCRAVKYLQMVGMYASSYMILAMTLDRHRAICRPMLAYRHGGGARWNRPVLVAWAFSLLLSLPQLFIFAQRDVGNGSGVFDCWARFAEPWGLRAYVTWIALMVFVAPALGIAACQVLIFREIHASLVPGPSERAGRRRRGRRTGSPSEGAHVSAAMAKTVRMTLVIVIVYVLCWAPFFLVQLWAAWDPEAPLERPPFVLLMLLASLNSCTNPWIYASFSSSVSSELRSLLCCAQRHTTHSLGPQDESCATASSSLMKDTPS
Vasopressin V1a receptor (Homo sapiens, UniProt P37288), sequence (P37288 whole entry): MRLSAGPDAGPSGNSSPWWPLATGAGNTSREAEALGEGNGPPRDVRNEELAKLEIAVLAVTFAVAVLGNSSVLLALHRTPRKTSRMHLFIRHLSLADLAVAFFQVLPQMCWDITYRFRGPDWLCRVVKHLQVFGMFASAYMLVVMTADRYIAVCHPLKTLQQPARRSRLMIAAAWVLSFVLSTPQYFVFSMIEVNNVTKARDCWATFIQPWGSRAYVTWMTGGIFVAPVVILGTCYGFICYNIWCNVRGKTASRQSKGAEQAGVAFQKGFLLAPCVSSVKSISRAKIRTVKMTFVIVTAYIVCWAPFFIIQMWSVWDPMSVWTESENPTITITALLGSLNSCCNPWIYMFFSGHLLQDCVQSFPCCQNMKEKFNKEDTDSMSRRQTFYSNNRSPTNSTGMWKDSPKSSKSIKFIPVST
Vasopressin V2 receptor (Homo sapiens, UniProt P30518), sequence (P30518 whole entry): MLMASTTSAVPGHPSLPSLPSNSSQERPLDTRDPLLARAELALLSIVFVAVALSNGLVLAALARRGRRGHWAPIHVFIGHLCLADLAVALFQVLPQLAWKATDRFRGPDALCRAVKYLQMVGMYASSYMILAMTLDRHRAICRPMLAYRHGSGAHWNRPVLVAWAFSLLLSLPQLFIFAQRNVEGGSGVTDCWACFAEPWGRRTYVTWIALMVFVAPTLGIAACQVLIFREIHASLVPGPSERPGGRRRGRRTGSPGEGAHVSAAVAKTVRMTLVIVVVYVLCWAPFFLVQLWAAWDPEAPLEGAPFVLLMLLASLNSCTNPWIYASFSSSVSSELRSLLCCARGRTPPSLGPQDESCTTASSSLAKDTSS

Turning to `Cc1ccccc1N1CCN(S(=O)(=O)C[C@]23CC[C@H](C[C@@H]2NC(=O)[C@@H](N)CCS(C)(=O)=O)C3(C)C)CC1`, the IC50 (usually the midpoint of a concentration-inhibition curve) in series [1] was found to be 370 nM; in [4], 570 nM; in series [5], 8.9 nM. The bioavailability in series [2] and in series [3] was 17% throughout.
As for `CN[C@@H](CCS(C)(=O)=O)C(=O)N[C@H]1C[C@H]2CC[C@]1(CS(=O)(=O)N1CCN(c3ccccc3C)CC1)C2(C)C`, the IC50 in [1] is 320 nM; in [4], 350 nM; in series [5], 9.2 nM. The Ki (in general, a dissociation constant, usually derived from enzyme kinetics or from competition with a known ligand) in [6] is 620 nM; in series [7], 5.2 nM; in series [8] it was 1300 nM; in series [9], 181 nM.
As for `Cc1ccccc1N1CCN(S(=O)(=O)C[C@]23CC[C@H](C[C@@H]2NC(=O)[C@H](CCS(C)(=O)=O)N[11CH3])C3(C)C)CC1`, the Drug uptake result in series [10], in series [12], in [13], in series [14], in [15] and in [16] was “Active” each time. Besides, the Drug uptake result was “Active” in series [17]; “Active” in series [18]; “Active” in series [19]; “Active” in series [20]; “Not Active” in series [21]. Besides, in series [11], the logD (in general, the decadic logarithm of the distribution of all forms, ionised or not, between an organic phase and buffer at a given pH) turned out to be 2.62.
